From ChEMBL document CHEMBL4311987, “Discovery of novel allosteric site and covalent inhibitors of FBPase with potent hypoglycemic effects” (Eur J Med Chem, 2019)

What was measured:
[1] = molecular target: T1, Fructose-1,6-bisphosphatase 1 (Homo sapiens, UniProt P09467); assay: Inhibition of human FBPase expressed in Escherichia coli BL21 (DE3) using FBP as substrate incubated for 5 mins by malachite green dye based spectrophotometry
T1 sequence (P09467 whole entry): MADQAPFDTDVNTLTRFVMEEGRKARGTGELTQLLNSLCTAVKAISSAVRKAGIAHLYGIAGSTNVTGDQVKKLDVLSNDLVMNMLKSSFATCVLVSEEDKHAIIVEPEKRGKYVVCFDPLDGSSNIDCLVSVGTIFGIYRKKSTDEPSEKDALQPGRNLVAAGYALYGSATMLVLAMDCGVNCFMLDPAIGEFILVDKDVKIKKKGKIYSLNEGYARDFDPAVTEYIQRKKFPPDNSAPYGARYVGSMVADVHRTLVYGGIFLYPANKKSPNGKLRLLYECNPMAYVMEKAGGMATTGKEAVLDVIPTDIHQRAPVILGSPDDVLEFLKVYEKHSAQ

[2] = species: Homo sapiens; assay: Selectivity index, ratio of IC50 for human FBPase C38S mutant expressed in Escherichia coli BL21 (DE3) to IC50 for human FBPase expressed in Escherichia coli BL21 (DE3)
Method in brief: (§1)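 IC50 values for each FBPase point mutant and for wild-type human FBPase came from the same malachite-green assay. The index is mutant IC50 divided by wild-type IC50.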

[3] = species: Homo sapiens; assay: Selectivity index, ratio of IC50 for human FBPase C92S mutant expressed in Escherichia coli BL21 (DE3) to IC50 for human FBPase expressed in Escherichia coli BL21 (DE3); method in brief: as §1
[4] = species: Homo sapiens; assay: Selectivity index, ratio of IC50 for human FBPase C116S mutant expressed in Escherichia coli BL21 (DE3) to IC50 for human FBPase expressed in Escherichia coli BL21 (DE3); method in brief: as §1
[5] = species: Homo sapiens; assay: Selectivity index, ratio of IC50 for human FBPase C128S mutant expressed in Escherichia coli BL21 (DE3) to IC50 for human FBPase expressed in Escherichia coli BL21 (DE3); method in brief: as §1
[6] = species: Homo sapiens; assay: Selectivity index, ratio of IC50 for human FBPase C179S mutant expressed in Escherichia coli BL21 (DE3) to IC50 for human FBPase expressed in Escherichia coli BL21 (DE3); method in brief: as §1
[7] = species: Homo sapiens; assay: Selectivity index, ratio of IC50 for human FBPase C183S mutant expressed in Escherichia coli BL21 (DE3) to IC50 for human FBPase expressed in Escherichia coli BL21 (DE3); method in brief: as §1
[8] = species: Homo sapiens; assay: Selectivity index, ratio of IC50 for human FBPase C281S mutant expressed in Escherichia coli BL21 (DE3) to IC50 for human FBPase expressed in Escherichia coli BL21 (DE3); method in brief: as §1
[9] = species: Homo sapiens; assay: Selectivity index, ratio of IC50 for human FBPase S124A mutant expressed in Escherichia coli BL21 (DE3) to IC50 for human FBPase expressed in Escherichia coli BL21 (DE3); method in brief: as §1
[10] = species: Homo sapiens; assay: Selectivity index, ratio of IC50 for human FBPase R243A mutant expressed in Escherichia coli BL21 (DE3) to IC50 for human FBPase expressed in Escherichia coli BL21 (DE3); method in brief: as §1
[11] = species: Homo sapiens; assay: Selectivity index, ratio of IC50 for human FBPase R254A mutant expressed in Escherichia coli BL21 (DE3) to IC50 for human FBPase expressed in Escherichia coli BL21 (DE3); method in brief: as §1
[12] = species: Homo sapiens; assay: Selectivity index, ratio of IC50 for human FBPase Y258A mutant expressed in Escherichia coli BL21 (DE3) to IC50 for human FBPase expressed in Escherichia coli BL21 (DE3); method in brief: as §1
[13] = molecular target: Fructose-1,6-bisphosphatase 1 (Homo sapiens, UniProt P09467, C129S); assay: Inhibition of human FBPase C128S mutant expressed in Escherichia coli BL21 (DE3) using FBP as substrate incubated for 5 mins by malachite green dye based spectrophotometry
Method in brief: (§2)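 Recombinant human FBPase (wild type or point mutants) was expressed in E. coli BL21 (DE3), purified and stored in 50% glycerol at -20 °C. Reactions ran 5 min at 37 °C, and released phosphate was read by malachite green.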

[14] = molecular target: Fructose-1,6-bisphosphatase 1 (Homo sapiens, UniProt P09467, C39S); assay: Inhibition of human FBPase C38S mutant expressed in Escherichia coli BL21 (DE3) using FBP as substrate incubated for 5 mins by malachite green dye based spectrophotometry; method in brief: as §2
[15] = molecular target: Fructose-1,6-bisphosphatase 1 (Homo sapiens, UniProt P09467, C93S); assay: Inhibition of human FBPase C92S mutant expressed in Escherichia coli BL21 (DE3) using FBP as substrate incubated for 5 mins by malachite green dye based spectrophotometry; method in brief: as §2
[16] = molecular target: Fructose-1,6-bisphosphatase 1 (Homo sapiens, UniProt P09467, C117S); assay: Inhibition of human FBPase C116S mutant expressed in Escherichia coli BL21 (DE3) using FBP as substrate incubated for 5 mins by malachite green dye based spectrophotometry; method in brief: as §2
[17] = molecular target: Fructose-1,6-bisphosphatase 1 (Homo sapiens, UniProt P09467, C180S); assay: Inhibition of human FBPase C179S mutant expressed in Escherichia coli BL21 (DE3) using FBP as substrate incubated for 5 mins by malachite green dye based spectrophotometry; method in brief: as §2
[18] = molecular target: Fructose-1,6-bisphosphatase 1 (Homo sapiens, UniProt P09467, C184S); assay: Inhibition of human FBPase C183S mutant expressed in Escherichia coli BL21 (DE3) using FBP as substrate incubated for 5 mins by malachite green dye based spectrophotometry; method in brief: as §2
[19] = molecular target: Fructose-1,6-bisphosphatase 1 (Homo sapiens, UniProt P09467, C282S); assay: Inhibition of human FBPase C281S mutant expressed in Escherichia coli BL21 (DE3) using FBP as substrate incubated for 5 mins by malachite green dye based spectrophotometry; method in brief: as §2
[20] = molecular target: Fructose-1,6-bisphosphatase 1 (Homo sapiens, UniProt P09467, S125A); assay: Inhibition of human FBPase S124A mutant expressed in Escherichia coli BL21 (DE3) using FBP as substrate incubated for 5 mins by malachite green dye based spectrophotometry; method in brief: as §2
[21] = molecular target: Fructose-1,6-bisphosphatase 1 (Homo sapiens, UniProt P09467, N126A); assay: Inhibition of human FBPase N125A mutant expressed in Escherichia coli BL21 (DE3) using FBP as substrate incubated for 5 mins by malachite green dye based spectrophotometry; method in brief: as §2
[22] = molecular target: Fructose-1,6-bisphosphatase 1 (Homo sapiens, UniProt P09467, R244A); assay: Inhibition of human FBPase R243A mutant expressed in Escherichia coli BL21 (DE3) using FBP as substrate incubated for 5 mins by malachite green dye based spectrophotometry; method in brief: as §2
[23] = molecular target: Fructose-1,6-bisphosphatase 1 (Homo sapiens, UniProt P09467, R255A); assay: Inhibition of human FBPase R254A mutant expressed in Escherichia coli BL21 (DE3) using FBP as substrate incubated for 5 mins by malachite green dye based spectrophotometry; method in brief: as §2
[24] = molecular target: Fructose-1,6-bisphosphatase 1 (Homo sapiens, UniProt P09467, Y259A); assay: Inhibition of human FBPase Y258A mutant expressed in Escherichia coli BL21 (DE3) using FBP as substrate incubated for 5 mins by malachite green dye based spectrophotometry; method in brief: as §2
Sequence of Fructose-1,6-bisphosphatase 1 (Homo sapiens, UniProt P09467, Y259A) (P09467 2-338 Y259A limits assumed): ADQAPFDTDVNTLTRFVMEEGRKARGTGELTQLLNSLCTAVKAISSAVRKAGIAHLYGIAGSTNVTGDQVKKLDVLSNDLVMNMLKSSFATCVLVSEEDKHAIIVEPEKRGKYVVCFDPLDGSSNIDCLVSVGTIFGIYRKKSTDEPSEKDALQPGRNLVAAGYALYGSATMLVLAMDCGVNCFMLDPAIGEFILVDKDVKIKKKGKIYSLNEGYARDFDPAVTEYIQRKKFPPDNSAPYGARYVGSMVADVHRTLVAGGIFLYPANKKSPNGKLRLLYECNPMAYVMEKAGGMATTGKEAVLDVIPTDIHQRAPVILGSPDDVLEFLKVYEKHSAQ

Sequence of Fructose-1,6-bisphosphatase 1 (Homo sapiens, UniProt P09467, R255A) (P09467 2-338 R255A limits assumed): as the sequence (P09467 2-338 Y259A limits assumed) above, with R254A, A258Y counted along it
Sequence of Fructose-1,6-bisphosphatase 1 (Homo sapiens, UniProt P09467, C93S) (P09467 2-338 C93S limits assumed): as the sequence (P09467 2-338 Y259A limits assumed) above, with C92S, A258Y counted along it
Sequence of Fructose-1,6-bisphosphatase 1 (Homo sapiens, UniProt P09467, C282S) (P09467 2-338 C282S limits assumed): as the sequence (P09467 2-338 Y259A limits assumed) above, with A258Y, C281S counted along it
Sequence of Fructose-1,6-bisphosphatase 1 (Homo sapiens, UniProt P09467, C129S) (P09467 2-338 C129S limits assumed): as the sequence (P09467 2-338 Y259A limits assumed) above, with C128S, A258Y counted along it
Sequence of Fructose-1,6-bisphosphatase 1 (Homo sapiens, UniProt P09467, N126A) (P09467 2-338 N126A limits assumed): as the sequence (P09467 2-338 Y259A limits assumed) above, with N125A, A258Y counted along it
Sequence of Fructose-1,6-bisphosphatase 1 (Homo sapiens, UniProt P09467, S125A) (P09467 2-338 S125A limits assumed): as the sequence (P09467 2-338 Y259A limits assumed) above, with S124A, A258Y counted along it
Sequence of Fructose-1,6-bisphosphatase 1 (Homo sapiens, UniProt P09467, C39S) (P09467 2-338 C39S limits assumed): as the sequence (P09467 2-338 Y259A limits assumed) above, with C38S, A258Y counted along it
Sequence of Fructose-1,6-bisphosphatase 1 (Homo sapiens, UniProt P09467, R244A) (P09467 2-338 R244A limits assumed): as the sequence (P09467 2-338 Y259A limits assumed) above, with R243A, A258Y counted along it
Sequence of Fructose-1,6-bisphosphatase 1 (Homo sapiens, UniProt P09467, C184S) (P09467 2-338 C184S limits assumed): as the sequence (P09467 2-338 Y259A limits assumed) above, with C183S, A258Y counted along it
Sequence of Fructose-1,6-bisphosphatase 1 (Homo sapiens, UniProt P09467, C117S) (P09467 2-338 C117S limits assumed): as the sequence (P09467 2-338 Y259A limits assumed) above, with C116S, A258Y counted along it
Sequence of Fructose-1,6-bisphosphatase 1 (Homo sapiens, UniProt P09467, C180S) (P09467 2-338 C180S limits assumed): as the sequence (P09467 2-338 Y259A limits assumed) above, with C179S, A258Y counted along it

With `CCOC(=O)C(C)(C)Oc1ccc(F)c(/C=C/[N+](=O)[O-])c1` the IC50 [1] was 610 nM, the Ratio IC50 [2] was 1 and the Ratio IC50 [3] was 1. It also gave a Ratio IC50 [4] of 1.6, a Ratio IC50 [5] greater than 820 and a Ratio IC50 [6] of 5.9. It also gave a Ratio IC50 [7] of 1.6, a Ratio IC50 [8] of 1.5 and a Ratio IC50 [9] of 39. The Ratio IC50 [10] was 28, the Ratio IC50 [11] was 20 and the Ratio IC50 [12] was 4.8. The IC50 [13] was greater than 500 µM, the IC50 [14] was 660 nM and the IC50 [15] was 640 nM. It also gave an IC50 [16] of 960 nM, an IC50 [17] of 3600 nM and an IC50 [18] of 970 nM. The IC50 [19] was 1300 nM, the IC50 [20] was 24 µM and the IC50 [21] was greater than 300 µM. It also gave an IC50 [22] of 17000 nM, an IC50 [23] of 12 µM and an IC50 [24] of 2900 nM.
In the case of `O=[N+]([O-])/C=C/c1cccc(F)c1`, the IC50 [1] is reported as 320 nM, the Ratio IC50 [2] is reported as 3.8 and the Ratio IC50 [3] is reported as 1.9. It also gave a Ratio IC50 [4] of 3.4, a Ratio IC50 [5] greater than 1010 and a Ratio IC50 [6] of 2.8. It also gave a Ratio IC50 [7] of 2.8, a Ratio IC50 [8] of 7.2 and a Ratio IC50 [9] of 37.8. For the same molecule, the Ratio IC50 [10] was 6.9, the Ratio IC50 [11] was 26 and the Ratio IC50 [12] was 19. The IC50 [13] was greater than 350 µM, the IC50 [14] was 1200 nM and the IC50 [15] was 620 nM. The IC50 [16] was 1100 nM, the IC50 [17] was 890 nM and the IC50 [18] was 920 nM. For the same molecule, the IC50 [19] was 2300 nM, the IC50 [20] was 12 µM and the IC50 [21] was greater than 200 µM. It also gave an IC50 [22] of 2200 nM, an IC50 [23] of 8.4 µM and an IC50 [24] of 19000 nM.
Molecule `N#Cc1ccc(/C=C/[N+](=O)[O-])cc1` has an IC50 [1] of 360 nM, a Ratio IC50 [2] of 1.4 and a Ratio IC50 [3] of 0.97. The Ratio IC50 [4] was 0.94, the Ratio IC50 [5] was greater than 1000 and the Ratio IC50 [6] was 1.2. It also gave a Ratio IC50 [7] of 1.2, a Ratio IC50 [8] of 1.7 and a Ratio IC50 [9] of 3.8. For the same molecule, the Ratio IC50 [10] was 1.9, the Ratio IC50 [11] was 10 and the Ratio IC50 [12] was 4.2. The IC50 [13] was greater than 350 µM, the IC50 [14] was 490 nM and the IC50 [15] was 340 nM. The IC50 [16] was 330 nM, the IC50 [17] was 430 nM and the IC50 [18] was 440 nM. The IC50 [19] was 610 nM, the IC50 [20] was 1.4 µM and the IC50 [21] was greater than 200 µM. It also gave an IC50 [22] of 680 nM, an IC50 [23] of 3.6 µM and an IC50 [24] of 1500 nM.
